Results from ChEMBL document CHEMBL1155362, “Synthesis, characterization and derivatization of some novel types of mono- and bis-imidazolidineiminothiones and imidazolidineiminodithiones with antitumor, antiviral, antibacterial and antifungal activities--part I” (Eur J Med Chem, 2009).
Activity calls are given as the source filed them. No cut-off for these calls is given here.

Experiments:
Staphylococcus aureus [1] = test: Antibacterial activity against Staphylococcus aureus NCTC 7447 at 4 mg/ml by agar disk diffusion assay; type: functional; conditions: read-out: DIZ
Aspergillus niger [2] = test: Antifungal activity against Aspergillus niger IMI 31726 at 4 mg/ml by agar disk diffusion assay; type: functional; conditions: read-out: DIZ
Human alphaherpesvirus 1 [3] = test: Antiviral activity against HSV1 infected african green monkey Vero cells at 10^-4 dilution of 5 mg/ml by plaque formation assay; type: functional
Method in brief: (§1)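 Compound dilutions prepared from a 5 mg/mL DMSO stock, using the maximum non-toxic dilution for Vero cells over 3 days; 0.1 mL virus (10³) mixed with 0.1 mL compound for 1 h at room temperature; mixture inoculated onto washed Vero monolayers in 12-well plates and adsorbed at 37 °C; 2× MEM/agarose overlay applied; read-out % reduction in plaque count versus untreated virus control.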

Escherichia coli [4] = test: Antibacterial activity against Escherichia coli NCTC 10416 at 4 mg/ml by agar disk diffusion assay; type: functional; conditions: read-out: DIZ
Candida albicans [5] = test: Antifungal activity against Candida albicans IMRU 3669 at 4 mg/ml by agar disk diffusion assay; type: functional; conditions: read-out: DIZ
Salmonella typhi [6] = test: Antibacterial activity against Salmonella typhi NCIMB 9331 at 4 mg/ml by agar disk diffusion assay; type: functional, Salmonella enterica subsp. enterica serovar Typhi; conditions: Salmonella enterica, read-out: DIZ
Coxsackievirus B4 [7] = test: Antiviral activity against Coxsackievirus B4 infected african green monkey Vero cells at 10^-4 dilution of 5 mg/ml by plaque formation assay; type: functional, organism-based; method in brief: as §1
Hepatovirus A [8] = test: Antiviral activity against Hepatitis A virus infected african green monkey Vero cells at 10^-4 dilution of 5 mg/ml by plaque formation assay; type: functional; method in brief: as §1
Bacillus subtilis [9] = test: Antibacterial activity against Bacillus subtilis NCTC 1040 at 4 mg/ml by agar disk diffusion assay; type: functional; conditions: read-out: DIZ
Staphylococcus aureus [10] = test: Antibacterial activity against Staphylococcus aureus NCTC 7447 at 5 mg/ml by agar disk diffusion assay; type: functional; conditions: read-out: DIZ
Escherichia coli [11] = test: Antibacterial activity against Escherichia coli NCTC 10416 at 5 mg/ml by agar disk diffusion assay; type: functional; conditions: read-out: DIZ
Human alphaherpesvirus 1 [12] = test: Antiviral activity against HSV1 infected african green monkey Vero cells at 10^-3 dilution of 5 mg/ml by plaque formation assay; type: functional; method in brief: as §1
Aspergillus niger [13] = test: Antifungal activity against Aspergillus niger IMI 31726 at 5 mg/ml by agar disk diffusion assay; type: functional; conditions: read-out: DIZ
Candida albicans [14] = test: Antifungal activity against Candida albicans IMRU 3669 at 5 mg/ml by agar disk diffusion assay; type: functional; conditions: Candida albicans, IMRU 3669; read-out: DIZ
Method in brief: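 Fungi maintained on Czapek's Dox agar; agar well diffusion with 1 cm wells and […] of each concentration (1, 2.5, 5 mg/mL) in DMF; inhibition zone diameter measured.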

Bacillus subtilis [15] = test: Antibacterial activity against Bacillus subtilis NCTC 1040 at 5 mg/ml by agar disk diffusion assay; type: functional; conditions: read-out: DIZ
Hepatovirus A [16] = test: Antiviral activity against HAV infected african green monkey Vero cells at 10^-3 dilution of 5 mg/ml by plaque formation assay; type: functional; method in brief: as §1
Coxsackievirus B4 [17] = test: Antiviral activity against Coxsackievirus B4 infected african green monkey Vero cells at 10^-3 dilution of 5 mg/ml by plaque formation assay; type: functional; method in brief: as §1
Salmonella typhi [18] = test: Antibacterial activity against Salmonella typhi NCIMB 9331 at 5 mg/ml by agar disk diffusion assay; type: functional, Salmonella enterica subsp. enterica serovar Typhi; conditions: Salmonella enterica, read-out: DIZ
Human alphaherpesvirus 1 [19] = test: Antiviral activity against HSV1 infected african green monkey Vero cells at 10^-2 dilution of 5 mg/ml by plaque formation assay; type: functional; method in brief: as §1
Coxsackievirus B4 [20] = test: Antiviral activity against Coxsackievirus B4 infected african green monkey Vero cells at 10^-2 dilution of 5 mg/ml by plaque formation assay; type: functional; method in brief: as §1
Hepatovirus A [21] = test: Antiviral activity against HAV infected african green monkey Vero cells at 10^-2 dilution of 5 mg/ml by plaque formation assay; type: functional; method in brief: as §1

What does the source list for `N=C1C(=S)N(c2ccc(Br)cc2)C(=O)N1c1ccc(Cl)c(C(F)(F)F)c1`?
zone of inhibition at 4000 µg/mL (Staphylococcus aureus [1]): 17.5 mm; zone of inhibition at 4000 µg/mL (Aspergillus niger [2]): 16 mm; Activity (Human alphaherpesvirus 1 [3]): 50%; zone of inhibition at 4000 µg/mL (Escherichia coli [4]): 18 mm; zone of inhibition at 4000 µg/mL (Candida albicans [5]): 16 mm; zone of inhibition at 4000 µg/mL (Salmonella typhi [6]): 16.5 mm; Activity (Coxsackievirus B4 [7]): inactive; Activity (Hepatovirus A [8]): inactive; zone of inhibition at 4000 µg/mL (Bacillus subtilis [9]): 16 mm

Which zone of inhibition at 5000 µg/mL (Staphylococcus aureus [10]) does the source give for `CCOc1ccc(N2C(=O)N(c3ccc4c(c3)Cc3ccccc3-4)C(=N)C2=S)cc1` here?
The zone of inhibition at 5000 µg/mL was 19 mm.

What about the zone of inhibition at 5000 µg/mL (Escherichia coli [11]) of the same compound?
Its zone of inhibition at 5000 µg/mL is 17 mm.

And the Activity (Human alphaherpesvirus 1 [12])?
The Activity was 50%.

And the zone of inhibition at 5000 µg/mL (Aspergillus niger [13])?
The zone of inhibition at 5000 µg/mL was 20 mm.

And the zone of inhibition at 5000 µg/mL (Candida albicans [14])?
Its zone of inhibition at 5000 µg/mL is 15 mm.

What about the zone of inhibition at 5000 µg/mL (Bacillus subtilis [15]) of the same compound?
Its zone of inhibition at 5000 µg/mL is 17 mm.

What about the Activity (Hepatovirus A [16]) of the same compound?
Its Activity is “inactive”.

And the Activity (Coxsackievirus B4 [17])?
Its Activity is “inactive”.

What about the zone of inhibition at 5000 µg/mL (Salmonella typhi [18]) of the same compound?
The zone of inhibition at 5000 µg/mL was 18 mm.

Which results are given for `CCOc1ccc(N2C(=O)N(c3ccc4c(c3)Cc3ccccc3-4)C(=O)C2=S)cc1`?
zone of inhibition at 5000 µg/mL (Staphylococcus aureus [10]): 15.5 mm; Activity (Human alphaherpesvirus 1 [19]): 50%; zone of inhibition at 5000 µg/mL (Escherichia coli [11]): 19 mm; Activity (Coxsackievirus B4 [20]): 60%; zone of inhibition at 5000 µg/mL (Candida albicans [14]): 14.5 mm; Activity (Hepatovirus A [21]): 50%; zone of inhibition at 5000 µg/mL (Bacillus subtilis [15]): 17 mm; zone of inhibition at 5000 µg/mL (Salmonella typhi [18]): 17.5 mm
